Assay outcomes: PubChem BioAssay, Broad Institute
Compounds with a hit are over-represented: about 4.4% of the library has one in this group of screens.
Calb FLC – C. albicans growth modulation with fluconazole. C. albicans CaCi-2 (fluconazole-resistant clinical isolate) + fluconazole, Alamar Blue growth, 48 h. growth inhibition, % (concentration not given with the values). 300,000 compounds, 0.57% hits. AID 1979;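 active = growth inhibition above about 58% in most replicates, limit read from the data, passing the limit was not always enough; inconclusive = exactly half the replicates above a set limit; inactive = most replicates below a set limit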;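 also: all wells also contain fluconazole at 8 µg/ml as a sub-toxic cotreatment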
HIF act – HIF pathway transcriptional activation; U2OS HRE-luciferase reporter, luminescence; normalized: DMSO 0%, desferrioxamine 100%; activation, % at 7.5 µM (by protocol); 300,000 compounds, 0.32% hits;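 active = mean activation of at least 10% of the iron chelator positive control signal, with at least half of replicates also reaching 10%; inconclusive = mean and replicate majority disagree about reaching 10%; inactive = mean and most replicates under 10%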
HSF1 inh – HSF1 inhibition; NIH3T3-HGL HSE-luciferase, MG132-induced, luminescence 8 h; active compounds read low; activity change, negative = inhibition, % at 7.5 µM (by protocol); 300,000 compounds, 0.77% hits; AID 2098;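 active = more than half of replicate wells show activity change below -50%, luminescence cut by over half; inconclusive = some wells, but at most half, below -50%; inactive = no replicate well below -50%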;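 also: luciferase reports HSF-1 transcriptional activity via heat shock element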
HSF1 activator – increases HSF-1 driven luciferase reporter signal | NIH3T3-HGL HSF-1 luciferase reporter, MG132, 8 h; 100% = twice DMSO control signal | activation, % at 9 µM | 300,000 compounds, 1.7% hits;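 active = mean replicate activation of at least 50% with a set share of replicates each reaching 50%; inconclusive = only one of those two conditions met; inactive = mean below 50% and too few replicates reaching it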
T cruzi inh – T. cruzi replication inhibition. inhibition, % (concentration not given with the values). 300,000 compounds, 1.4% hits. T. cruzi beta-gal in NIH3T3, luminescence, 90 h;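 active = mean inhibition across valid replicates above about 55%, limit read from the data; inconclusive = mean below that limit but half or more replicates reach it; inactive = mean below it, under half of replicates reach it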;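 also: signal also drops with host cell toxicity which is not excluded here; higher percent means less beta-gal luminescence so fewer parasites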
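compound dosing = single 50 nL compound addition per well in DMSO | material = NIH/3T3 host cells with β-galactosidase reporter T. cruzi | input = 5,000 host fibroblasts per well | timing = ≥90 h infection period, 3 h prior cell attachment | read-out basis = percent inhibition of parasite-derived β-gal signal | detection = GalScreen β-gal luminescence, detergent lysis, 60 min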
Of the large screens only hits and unclear results are named; the others gave an inactive call.

CC(=O)Nc1ccc(C2=NNC(=Nc3cccc(S(=O)(=O)N(C)C)c3)SC2)cc1	HSF1 inh inconclusive
O=C(CSc1nc2cc(Cl)ccc2c(=O)n1Cc1ccco1)Nc1ccc(S(=O)(=O)N2CCOCC2)cc1	HSF1 activator 78.9
CCc1nnc(NC(=O)CSc2nnc(C3CC3)n2C)s1	none
COc1ccc(COC(=O)C2=C(C)NC(=O)NC2c2ccc(F)cc2)cc1 (stereo not given)	none
CSc1nc(NCc2ccccc2)c2c3c(sc2n1)CN(C)CC3	T cruzi inh 55
COc1ccc(CCNc2c([N+](=O)[O-])ncn2C)cc1OC	none
COc1cnc(-c2ccccn2)nc1Sc1cccc(Cl)c1	Calb FLC 91
COc1ccc(C(=O)CCNc2ccc(F)cc2)cc1	HIF act 14
CC(C)NCC(O)COC1C2CC3CC(C2)CC1C3 (stereo not given)	T cruzi inh 62
CCC(=O)OCCNc1cc(Sc2nccn2C)c2nonc2c1[N+](=O)[O-]	HSF1 activator 437, T cruzi inh 55
COc1ccc(NC(=O)CCCC(=O)OCC(=O)c2cccc(OC)c2)cc1	none
Cc1cnc(C(=O)Nc2ccccc2-n2cccc2)cn1	HSF1 inh -60
CC1=C(C(=O)Nc2ccc(C)cc2)C(c2ccc(C)o2)C2=C(CC(C)(C)CC2=O)N1 (stereo not given)	HSF1 inh -62 (no result: Calb FLC)
O=C(O)c1cnn(-c2nc(-c3cccc([N+](=O)[O-])c3)cs2)c1C(F)(F)F	HSF1 activator 62.7
COc1ccccc1N1CCN(C(=O)c2ccc3c(Cl)c4c(nc3c2)CCCC4)CC1	none
O=C1C(Cc2ccccc2)Nc2ncnc(N3CCN(c4ccccc4)CC3)c2N1Cc1ccccc1 (stereo not given)	HSF1 inh -67
Cc1ccc(CNC(=O)CCC2CCCN(Cc3cc4ccccc4o3)C2)o1 (stereo not given)	T cruzi inh 56
O=C(CN(CC1CCCO1)C(=O)CNS(=O)(=O)c1ccccc1)NCCc1ccccc1 (stereo not given)	none
COCC1CCN(Cc2c(C(=O)N3CCN(C4CCCCC4)CC3)nc3ccccn23)C1 (stereo not given)	none
C[C@@H]1C=C(C(=O)NCc2ccccc2)O[C@H](OCc2ccc(CO)cc2)C1	none
CC(C)(C)NC(=O)c1nc2ccccc2s1	none
Cc1cccc(C(=O)Nc2ccc(C(=O)/C=C/c3ccncc3)cc2)c1	HSF1 activator 92
O=C(NCC(=O)N1CCN(c2ccccc2O)CC1)c1ccc(Br)o1	HSF1 inh -52 (no result: Calb FLC)
O=C(NCCCN1CCCC1)c1ccc2c(Cl)c3c(nc2c1)CCCC3	none
Cn1nnnc1SCCNC/C=C/c1ccccc1	HSF1 activator 77
COc1ccc(C(=O)NCC2(c3ccc(OC)c(OC)c3)CCCC2)c(OC)c1	none
Cc1cc(N/C=C/C(=O)c2ccc(Br)cc2)no1	HIF act inconclusive, HSF1 activator 55.5
COc1ccccc1NC1=C(Cl)C(=O)N(c2ccccc2)C1=O	Calb FLC inconclusive
COc1ccc2[nH]c(-c3ccccc3)cc2c1	none
CN1CCN(CC(=O)n2c3c(c4ccccc42)CCCC3)CC1	HSF1 inh -64
Brc1ccc(CSc2nnc(-c3cnccn3)n2Cc2ccco2)cc1	Calb FLC 99
O=C(NNC1=C(C(=O)C(F)(F)F)CCC1)c1ccccc1O	Calb FLC inconclusive
CCOc1ccc(N(CC(=O)NCCSCc2ccccc2)S(=O)(=O)c2ccccc2)cc1	none
CCN(CC(=O)NCc1cccs1)C(=O)c1ccc(S(=O)(=O)N(C)C)cc1	Calb FLC inconclusive
Cn1c(CS(=O)Cc2c(Cl)cccc2Cl)nnc1SCc1ccc(Cl)cc1 (stereo not given)	HSF1 activator 61.3
Brc1cccc(Nc2nc(-c3cccnc3)cs2)c1	none
CCn1c(SCC(=O)c2ccccc2)nc2sc3c(c2c1=O)CCN(C)C3	T cruzi inh 64
Cc1ccc(S(=O)(=O)NCCC(=O)Nc2nccs2)cc1	none
COc1cc2nc(N(C)C)nc(N)c2cc1OC	T cruzi inh 62.8
Cc1nc(NCC2CCCO2)c2nnn(Cc3c(F)cccc3Cl)c2n1 (stereo not given)	none
CCCCCN(C(=O)CCC(=O)OCC(=O)N1CCC(C)CC1)c1c(N)n(CCCC)c(=O)[nH]c1=O	none
Cc1ccc(NC2CCCN(C(=O)c3cc(C(C)C)[nH]n3)C2)cc1C (stereo not given)	none
C/C(Cn1cnc([N+](=O)[O-])n1)=N\NC(=O)c1ccc(O)cc1O	T cruzi inh 55
Cc1ccc(N2C(=O)NC(NS(=O)(=O)c3ccccc3)(C(F)(F)F)C2=O)cc1 (stereo not given)	HSF1 inh -79
Cc1cccc2cc(C#N)c(SCC(=O)Nc3ccccc3N3CCOCC3)nc12	none
CCCNC(=O)c1ccc2c(=O)c(O)c(-c3ccc(F)cc3)[nH]c2c1	Calb FLC 89
COc1ccc(N(C)S(=O)(=O)c2cccc(C(=O)NCC3CCCCC3)c2)cc1	T cruzi inh 69
CC1=C(C(=O)Nc2ccccc2)C(c2ccc(C)cc2)N=C(Nc2nc3ccccc3o2)N1 (stereo not given)	HSF1 activator 62, T cruzi inh 57
Cc1oc(-c2cccc(F)c2)nc1CN(Cc1ccccc1)C[C@@H]1CCC(=O)N1	none
Cc1nc(C(=O)Nc2ccc(Cl)cc2)sc1C1(C)CC(c2cccc([N+](=O)[O-])c2)=NO1 (stereo not given)	T cruzi inh 66
O=[N+]([O-])c1cc(Cl)ccc1NCCNS(=O)(=O)c1ccccc1	HSF1 activator 55
O=C(CSc1nnc(CCc2ccccc2)n1-c1ccc(Cl)cc1)c1ccccc1	HSF1 inh -60
CN1CCN(Cc2cc(Cl)c3cccnc3c2OC(=O)c2cccs2)CC1	none
C=C(C)CSc1nc2sc3c(c2c(=O)n1-c1ccccc1)CCN(C)C3	T cruzi inh 55
CC(C)N(CC(O)COc1ccc(CC(N)=O)cc1)CC(O)COc1ccc(CC(N)=O)cc1 (stereo not given)	none
CNNC(=O)C(C)NC(=O)c1ccc(Br)cc1 (stereo not given)	HIF act 38
CC1=NN(c2ccc(Cl)cc2)C(=O)/C1=C\c1cccn1-c1ccc(S(N)(=O)=O)cc1	none
CC(NC(=O)c1ccc2c(c1)OCO2)c1ccccc1 (stereo not given)	HSF1 inh -71
CCCCc1nnc(NC(=O)C(C)Sc2nc(C)cc(=O)[nH]2)s1 (stereo not given)	HSF1 activator 64
CCCN(CCC)C1CC(=O)N(Cc2ccccc2)C1=O (stereo not given)	HSF1 inh inconclusive
COC(=O)c1c(C)[nH]c(C(=O)/C=C/c2cccc(Cl)c2)c1C	HSF1 activator 356
O=C(Cn1nc(-c2nn(CC(=O)c3ccccc3)c3[n+]2CCCCC3)[n+]2c1CCCCC2)c1ccccc1	none
